Results as given in ChEMBL document CHEMBL3596098, “Insights into the interaction of negative allosteric modulators with the metabotropic glutamate receptor 5: discovery and computational modeling of a new series of ligands with nanomolar affinity” (Bioorg Med Chem, 2015).
pIC50, pKi: −log10 of the molar value.

Legend:
[1] = molecular target: Metabotropic glutamate receptor 5 (Rattus norvegicus, UniProt P31424); experiment: Displacement of [3H]MPEP from mGluR5 receptor in Sprague-Dawley rat forebrain membrane after 60 mins by liquid scintillation spectrometry
[2] = molecular target: T1, Metabotropic glutamate receptor 5 (Homo sapiens, UniProt P41594); experiment: Displacement of [3H]MPEP from human cloned mGluR5 receptor expressed in CHO-T-Rex cells after 60 mins by liquid scintillation spectrometry; type: cell-based
Target sequence in this assay (P41594 whole entry): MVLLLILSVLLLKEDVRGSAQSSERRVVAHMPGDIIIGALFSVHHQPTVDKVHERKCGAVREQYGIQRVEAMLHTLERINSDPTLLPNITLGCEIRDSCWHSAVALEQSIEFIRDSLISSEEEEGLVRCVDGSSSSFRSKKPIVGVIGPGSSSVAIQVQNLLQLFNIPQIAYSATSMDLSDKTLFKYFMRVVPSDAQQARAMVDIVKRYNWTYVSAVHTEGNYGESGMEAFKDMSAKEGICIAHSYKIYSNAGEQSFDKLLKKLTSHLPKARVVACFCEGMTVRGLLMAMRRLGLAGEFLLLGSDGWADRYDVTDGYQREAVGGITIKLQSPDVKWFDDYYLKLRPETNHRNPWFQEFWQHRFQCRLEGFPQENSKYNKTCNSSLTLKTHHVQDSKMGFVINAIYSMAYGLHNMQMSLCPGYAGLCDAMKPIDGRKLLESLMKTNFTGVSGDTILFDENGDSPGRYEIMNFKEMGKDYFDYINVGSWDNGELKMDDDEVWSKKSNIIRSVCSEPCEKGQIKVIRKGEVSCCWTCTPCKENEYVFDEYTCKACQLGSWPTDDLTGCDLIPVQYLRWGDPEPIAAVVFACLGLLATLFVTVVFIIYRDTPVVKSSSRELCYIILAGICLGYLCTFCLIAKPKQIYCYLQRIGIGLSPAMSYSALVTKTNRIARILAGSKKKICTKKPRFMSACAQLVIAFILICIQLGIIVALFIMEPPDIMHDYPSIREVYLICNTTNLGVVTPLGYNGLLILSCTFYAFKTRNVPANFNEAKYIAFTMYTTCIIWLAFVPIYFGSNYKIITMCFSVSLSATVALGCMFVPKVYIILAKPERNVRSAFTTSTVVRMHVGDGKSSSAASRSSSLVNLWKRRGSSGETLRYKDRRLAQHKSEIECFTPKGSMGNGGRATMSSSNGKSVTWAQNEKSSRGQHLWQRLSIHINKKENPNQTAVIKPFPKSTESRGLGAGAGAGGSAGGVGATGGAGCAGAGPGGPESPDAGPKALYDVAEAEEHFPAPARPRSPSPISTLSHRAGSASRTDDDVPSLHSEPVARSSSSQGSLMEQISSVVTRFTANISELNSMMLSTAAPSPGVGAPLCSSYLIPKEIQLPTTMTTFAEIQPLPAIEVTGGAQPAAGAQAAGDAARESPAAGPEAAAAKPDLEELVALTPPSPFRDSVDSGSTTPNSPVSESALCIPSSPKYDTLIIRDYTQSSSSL

[3] = molecular target: T1, Metabotropic glutamate receptor 5; experiment: Negative allosteric modulatory activity at human cloned mGluR5 receptor expressed in CHO-T-Rex cells assessed as inhibiton of quisqualate-induced calcium mobilization treated 10 mins prior to agonist application by fluorescence analysis; type: functional, cell-based
How it was run: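 CHO T-REx cells expressing human mGlu5, induced 18 h with 3 ng/mL tetracycline and seeded at 80,000 cells/well. Loaded 1 h at 37 °C with 2 µM Fluo-4/AM in HBSS with 20 mM HEPES and 2.5 mM probenecid, then washed. Compound (0.5% DMSO final) added 10 min before quisqualate at its daily EC80. Peak minus basal fluorescence read every 1.5 s for 60 s.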
Target sequence in this assay (P41594 whole entry): as above

[4] = molecular target: T2, Metabotropic glutamate receptor 1 (Rattus norvegicus, UniProt P23385); experiment: Displacement of [3H]R214127 from rat cloned mGluR1 receptor expressed in CHO-T-Rex cells after 30 mins by liquid scintillation spectrometry; type: cell-based
How it was run: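 CHO T-REx cells stably expressing rat mGlu1, derepressed by 1 µg/mL tetracycline for 18 h. Nonspecific binding with 1 µM R214127. Filtration, scintillation counting. Ki by Cheng-Prusoff.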

[5] = molecular target: T2, Metabotropic glutamate receptor 1; experiment: Negative allosteric modulatory activity at rat cloned mGluR1 receptor expressed in CHO-T-Rex cells assessed as inhibiton of quisqualate-induced calcium mobilization treated 10 mins prior to agonist application by fluorescence analysis; type: functional, cell-based
How it was run: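 CHO T-REx cells expressing rat mGlu1, induced 18 h with 10 ng/mL tetracycline and seeded at 80,000 cells/well. Loaded with 2 µM Fluo-4/AM (1 h, 37 °C, HBSS/HEPES/probenecid), then washed. Compound (0.5% DMSO final) given 10 min before quisqualate at its daily EC80. Peak minus basal fluorescence recorded over 60 s. Three independent experiments.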

[6] = molecular target: T1, Metabotropic glutamate receptor 5; experiment: Non-competitive antagonist activity at human cloned mGluR5 receptor expressed in CHO-T-Rex cells assessed as inhibiton of quisqualate-induced calcium mobilization at 0.3 nM treated 10 mins prior to agonist application by fluorescence analysis; type: functional, cell-based
Target sequence in this assay (P41594 21-1212 limits assumed): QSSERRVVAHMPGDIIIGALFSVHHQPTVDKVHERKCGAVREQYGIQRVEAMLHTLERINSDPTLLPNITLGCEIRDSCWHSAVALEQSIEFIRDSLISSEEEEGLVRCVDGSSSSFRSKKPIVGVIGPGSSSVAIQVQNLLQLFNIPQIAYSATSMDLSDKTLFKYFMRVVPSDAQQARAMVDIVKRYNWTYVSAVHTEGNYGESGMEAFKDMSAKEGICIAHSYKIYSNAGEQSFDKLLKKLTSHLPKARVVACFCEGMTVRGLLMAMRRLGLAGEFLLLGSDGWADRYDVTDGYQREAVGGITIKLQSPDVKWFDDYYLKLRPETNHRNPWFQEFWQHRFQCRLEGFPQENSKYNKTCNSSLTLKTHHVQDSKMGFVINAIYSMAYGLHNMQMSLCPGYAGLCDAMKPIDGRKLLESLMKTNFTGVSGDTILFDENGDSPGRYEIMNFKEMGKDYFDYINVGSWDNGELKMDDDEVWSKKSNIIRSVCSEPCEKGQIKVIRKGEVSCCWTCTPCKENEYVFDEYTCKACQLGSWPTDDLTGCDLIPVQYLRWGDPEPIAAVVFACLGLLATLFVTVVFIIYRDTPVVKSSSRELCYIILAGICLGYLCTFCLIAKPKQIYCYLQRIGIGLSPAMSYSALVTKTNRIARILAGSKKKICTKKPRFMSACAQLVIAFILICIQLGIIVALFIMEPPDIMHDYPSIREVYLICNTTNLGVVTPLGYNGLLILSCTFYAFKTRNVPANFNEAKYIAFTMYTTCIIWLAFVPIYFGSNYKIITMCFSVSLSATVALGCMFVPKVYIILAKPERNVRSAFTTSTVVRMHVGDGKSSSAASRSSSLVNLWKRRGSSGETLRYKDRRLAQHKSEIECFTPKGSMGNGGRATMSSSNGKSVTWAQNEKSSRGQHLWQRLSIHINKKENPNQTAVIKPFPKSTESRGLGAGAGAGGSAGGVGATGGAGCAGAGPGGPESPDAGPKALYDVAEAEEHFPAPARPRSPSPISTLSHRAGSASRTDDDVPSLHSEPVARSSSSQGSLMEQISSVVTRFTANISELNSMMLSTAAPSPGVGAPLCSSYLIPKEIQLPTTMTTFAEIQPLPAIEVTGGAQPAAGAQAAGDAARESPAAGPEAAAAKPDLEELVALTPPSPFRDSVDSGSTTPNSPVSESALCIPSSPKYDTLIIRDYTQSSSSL

Sequence of Metabotropic glutamate receptor 5 (Rattus norvegicus, UniProt P31424) (P31424 whole entry): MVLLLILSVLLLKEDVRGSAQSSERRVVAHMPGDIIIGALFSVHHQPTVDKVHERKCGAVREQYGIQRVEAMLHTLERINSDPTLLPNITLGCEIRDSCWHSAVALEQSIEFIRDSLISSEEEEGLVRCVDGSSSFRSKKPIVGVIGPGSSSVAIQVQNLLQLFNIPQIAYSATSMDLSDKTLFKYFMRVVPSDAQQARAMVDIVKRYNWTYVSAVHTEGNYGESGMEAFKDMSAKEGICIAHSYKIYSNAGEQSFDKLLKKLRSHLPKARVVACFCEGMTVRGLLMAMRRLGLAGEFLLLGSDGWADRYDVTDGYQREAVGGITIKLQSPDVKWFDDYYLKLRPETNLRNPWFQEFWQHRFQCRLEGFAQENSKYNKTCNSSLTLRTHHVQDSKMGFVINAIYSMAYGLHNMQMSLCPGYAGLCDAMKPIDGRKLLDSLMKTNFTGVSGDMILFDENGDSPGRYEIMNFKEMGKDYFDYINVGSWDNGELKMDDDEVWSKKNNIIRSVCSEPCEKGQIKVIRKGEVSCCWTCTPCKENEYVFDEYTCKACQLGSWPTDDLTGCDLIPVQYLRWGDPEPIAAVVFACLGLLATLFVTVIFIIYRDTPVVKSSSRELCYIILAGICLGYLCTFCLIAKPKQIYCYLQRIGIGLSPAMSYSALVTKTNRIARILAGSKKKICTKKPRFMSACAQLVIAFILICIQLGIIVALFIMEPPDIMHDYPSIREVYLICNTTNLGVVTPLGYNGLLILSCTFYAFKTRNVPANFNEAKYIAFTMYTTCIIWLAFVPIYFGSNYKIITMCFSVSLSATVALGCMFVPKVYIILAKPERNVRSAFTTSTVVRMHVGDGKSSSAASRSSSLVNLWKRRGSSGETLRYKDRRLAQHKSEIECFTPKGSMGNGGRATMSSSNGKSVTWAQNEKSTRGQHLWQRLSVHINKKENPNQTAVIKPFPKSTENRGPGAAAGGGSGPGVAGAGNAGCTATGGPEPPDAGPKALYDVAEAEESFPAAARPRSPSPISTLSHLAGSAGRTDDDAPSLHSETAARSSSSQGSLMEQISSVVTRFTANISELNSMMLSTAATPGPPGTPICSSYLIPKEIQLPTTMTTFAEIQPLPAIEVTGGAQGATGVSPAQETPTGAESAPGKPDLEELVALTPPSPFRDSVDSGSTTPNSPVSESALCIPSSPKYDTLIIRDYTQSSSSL
T2 sequence (P23385 whole entry): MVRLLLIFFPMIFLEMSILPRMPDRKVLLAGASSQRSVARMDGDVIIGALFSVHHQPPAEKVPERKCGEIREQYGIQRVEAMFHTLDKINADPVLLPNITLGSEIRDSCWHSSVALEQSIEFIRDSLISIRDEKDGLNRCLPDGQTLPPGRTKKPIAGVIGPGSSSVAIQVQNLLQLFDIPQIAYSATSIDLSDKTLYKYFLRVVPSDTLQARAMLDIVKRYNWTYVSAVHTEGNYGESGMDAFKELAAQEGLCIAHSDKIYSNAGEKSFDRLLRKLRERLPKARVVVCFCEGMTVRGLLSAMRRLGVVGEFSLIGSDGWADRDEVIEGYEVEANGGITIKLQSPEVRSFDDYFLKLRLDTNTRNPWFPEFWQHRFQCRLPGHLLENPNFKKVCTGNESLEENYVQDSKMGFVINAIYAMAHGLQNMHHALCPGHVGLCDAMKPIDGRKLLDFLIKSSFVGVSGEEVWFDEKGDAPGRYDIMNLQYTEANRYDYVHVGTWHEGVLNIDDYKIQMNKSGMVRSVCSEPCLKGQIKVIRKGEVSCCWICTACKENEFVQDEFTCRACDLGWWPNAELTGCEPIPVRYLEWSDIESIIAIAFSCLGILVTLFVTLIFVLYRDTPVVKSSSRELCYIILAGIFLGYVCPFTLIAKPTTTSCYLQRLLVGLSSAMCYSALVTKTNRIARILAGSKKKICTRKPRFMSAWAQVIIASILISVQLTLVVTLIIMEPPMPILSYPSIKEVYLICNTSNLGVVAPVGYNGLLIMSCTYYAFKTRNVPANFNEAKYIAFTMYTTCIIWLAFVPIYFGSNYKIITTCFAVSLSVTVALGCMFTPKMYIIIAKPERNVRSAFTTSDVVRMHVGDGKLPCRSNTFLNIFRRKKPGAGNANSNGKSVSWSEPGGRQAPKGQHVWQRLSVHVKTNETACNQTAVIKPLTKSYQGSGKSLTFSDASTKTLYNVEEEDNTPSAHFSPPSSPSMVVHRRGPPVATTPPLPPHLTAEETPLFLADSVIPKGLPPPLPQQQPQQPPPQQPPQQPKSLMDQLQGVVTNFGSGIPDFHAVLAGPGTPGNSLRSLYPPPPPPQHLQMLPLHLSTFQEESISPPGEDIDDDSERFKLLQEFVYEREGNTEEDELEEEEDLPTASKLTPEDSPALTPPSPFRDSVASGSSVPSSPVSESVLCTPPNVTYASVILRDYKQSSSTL

pKi [1]	pKi [2]	pIC50 [3]	pKi [4]	pIC50 [5]	inhibition [6] [%]	SMILES
9.70	9.52	7.98	7.15	6.26		Cc1cccc(C#CC=C2CCN(c3ccccc3[N+](=O)[O-])CC2)n1
6.50	6.79	7.44				CN1CC(=O)N=C1NC(=O)Nc1cccc(Cl)c1 [FENOBAM ANHYDROUS]
9.22	9.40	8.55	8.32	7.41		O=[N+]([O-])c1cccnc1N1CCC(=CC#Cc2ccccc2)CC1
< 6.00	< 5.00					O=C(c1ccc(-c2ccccc2)cc1)N1CCN(c2ncccc2[N+](=O)[O-])CC1
< 5.00	< 5.00					Cc1ccc([N+](=O)[O-])c(N2CCN(C(=O)c3cccc(-c4ccccc4)c3)CC2)n1
			< 5.00			Cc1cccc(C#Cc2ccccc2)n1
			< 5.00			Cc1nc(C#Cc2ccc(-c3cccnc3)nc2)cs1
			< 5.00			Cc1nc(C#Cc2cccnc2)cs1
< 5.00	< 5.00					O=C(c1ccccc1-c1ccccc1)N1CCN(c2ncccc2[N+](=O)[O-])CC1
7.04	7.53	7.26				Cc1cccc(C#CC=C2CCN(c3ccccc3)CC2)n1
	6.55		< 6.00			N#Cc1cc(Cl)cc(C#CC=C2CCN(c3ncccc3[N+](=O)[O-])CC2)c1
	< 6.00					CC1(C)CN(c2ccc(C#CC=C3CCN(c4ncccc4[N+](=O)[O-])CC3)cc2)C1=O
9.22	9.30	9.05	7.01	6.57		O=C(C#Cc1ccccc1)N1CCN(c2ncccc2[N+](=O)[O-])CC1
9.40	9.52	8.89	6.72			Cc1ccc([N+](=O)[O-])c(N2CCC(=CC#Cc3ccc(C#N)cn3)CC2)n1
< 6.00	< 5.00					O=C(c1cnc2ccccc2n1)N1CCN(c2ncccc2[N+](=O)[O-])CC1
10.52	9.30	9.10	6.73	6.35	50	Cc1cccc(C#CC=C2CCN(c3ncccc3[N+](=O)[O-])CC2)n1
8.54	9.30	8.01	6.35			Cc1cccc(C#CC=C2CCN(c3ncc(-c4ccccc4)cc3C#N)CC2)n1
9.40	9.52	8.74	7.73	6.26		Cc1cccc(C#CC=C2CCN(c3ncccc3[N+](=O)[O-])CC2)c1
6.93	7.22		< 6.00			O=[N+]([O-])c1cccnc1N1CCN(CC#Cc2ccccc2)CC1
	6.58		< 6.00			Cc1cccc(C#C/C=C2/CCCN(c3nc(C)ccc3[N+](=O)[O-])C2)n1
9.40	9.30	8.42	7.73	5.87		O=[N+]([O-])c1cccnc1N1CCC(=CC#Cc2cccc(Cl)c2)CC1
10.00	9.52	9.40	7.41	6.68		O=[N+]([O-])c1cccnc1N1CCC(=CC#Cc2ccccn2)CC1
8.89		7.38	7.27			C=Cc1ccc([N+](=O)[O-])c(N2CCN(C(=O)C#Cc3ccccc3)CC2)n1
8.74	9.40		7.16			O=C(C#Cc1ccccc1)N1CCN(c2ccccc2[N+](=O)[O-])CC1
